Laboratory results as given in ChEMBL document CHEMBL4813987, “Membrane active 7-thiazoxime quinolones as novel DNA binding agents to decrease the genes expression and exert potent anti-methicillin-resistant Staphylococcus aureus activity” (Eur J Med Chem, 2021).
In brackets after ≈: the same amount, converted by molar mass. Activity calls are given as the source filed them. The calls are words filed in the database; no cut-off is given here.

Tests used:
[1] = test system: Escherichia coli; assay: Antibacterial activity against Escherichia coli ATCC 25922 assessed as reduction in microbial growth by two fold microdilution method; type: functional
[2] = test system: Escherichia coli; assay: Antibacterial activity against Escherichia coli assessed as reduction in microbial growth by two fold microdilution method; type: functional
[3] = test system: Staphylococcus aureus; assay: Antibacterial activity against Staphylococcus aureus assessed as reduction in microbial growth by two fold microdilution method; type: functional
Procedure, shortened: (§1)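 MIC determined by the standard two-fold broth micro-dilution assay, with norfloxacin and ciprofloxacin as reference agents.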

[4] = test system: Staphylococcus aureus; assay: Antibacterial activity against Staphylococcus aureus ATCC 29213 assessed as reduction in microbial growth by two fold microdilution method; type: functional
[5] = test system: Enterococcus faecalis; assay: Antibacterial activity against Enterococcus faecalis assessed as reduction in microbial growth by two fold microdilution method; type: functional
[6] = test system: Pseudomonas aeruginosa; assay: Antibacterial activity against Pseudomonas aeruginosa assessed as reduction in microbial growth by two fold microdilution method; type: functional
[7] = test system: Acinetobacter baumannii; assay: Antibacterial activity against Acinetobacter baumannii assessed as reduction in microbial growth by two fold microdilution method; type: functional
[8] = test system: Pseudomonas aeruginosa; assay: Antibacterial activity against Pseudomonas aeruginosa ATCC 27853 assessed as reduction in microbial growth by two fold microdilution method; type: functional
[9] = test system: Staphylococcus aureus; assay: Antibacterial activity against Staphylococcus aureus ATCC 25923 assessed as reduction in microbial growth by two fold microdilution method; type: functional
[10] = test system: Klebsiella pneumoniae; assay: Antibacterial activity against Klebsiella pneumonia assessed as reduction in microbial growth by two fold microdilution method; type: functional
[11] = test system: Staphylococcus aureus; assay: Antibacterial activity against methicillin-resistant Staphylococcus aureus assessed as reduction in microbial growth by two fold microdilution method; type: functional; procedure, shortened: as §1
[12] = test system: Staphylococcus aureus; assay: Antibacterial activity against methicillin-resistant Staphylococcus aureus assessed as reduction in bacterial growth at 50 to 300 ug/ml measured after 14 passages; type: functional, organism-based; conditions: dose 50-300 µg/ml
[13] = test system: Staphylococcus aureus; assay: Potency index, ratio of norfloxacin MIC to test compound MIC for antibacterial activity against methicillin-resistant Staphylococcus aureus assessed as reduction in microbial growth by two fold microdilution method; type: functional
[14] = test system: Klebsiella pneumoniae; assay: Antibacterial activity against Klebsiella pneumonia in presence of (E)-1-cyclopropyl-6-fluoro-7-(4-(2-((2-methoxy-2-oxoethoxy)imino)-2-(thiazol-2-yl)ethyl)piperazin-1-yl)-4-oxo-1,4-dihydroquinoline-3-carboxylic acid (reference value: 2 ug/ml)
[15] = test system: Staphylococcus aureus; assay: microbe, parasite or virus in culture
[16] = test system: Staphylococcus aureus; assay: microbe, parasite or virus in culture; conditions: ATCC 25923
[17] = test system: Staphylococcus aureus; assay: Potency index, ratio of norfloxacin MIC to test compound MIC for antibacterial activity against Staphylococcus aureus ATCC 29213 assessed as reduction in microbial growth by two fold microdilution method; type: functional

Row | SMILES | MIC [1] | MIC [2] | MIC [3] | MIC [4] | MIC [5] | MIC [6] | MIC [7] | MIC [8] | MIC [9] | MIC [10] | MIC [11] | Activity [12] | Ratio [13] | MIC [14] | MIC [15] | MIC [16] | Ratio [17]
1 | CCO/N=C(\CN1CCN(c2cc3c(cc2F)c(=O)c(C(=O)O)cn3C2CC2)CC1)c1nccs1 | 32 µg/mL | 2 µg/mL | 0.25 µg/mL | 4 µg/mL | 0.25 µg/mL | 0.25 µg/mL | 1 µg/mL | 0.25 µg/mL | 0.5 µg/mL | 0.25 µg/mL | 0.25 µg/mL | – | – | – | – | – | –
2 | CC(C)(C)O/N=C(\CN1CCN(c2c(F)cc3c(=O)c(C(=O)O)cn(C4CC4)c3c2Cl)CC1)c1nccs1 | 0.25 µg/mL | 4 µg/mL | 0.25 µg/mL | 0.25 µg/mL | 0.25 µg/mL | 0.25 µg/mL | 0.25 µg/mL | 0.25 µg/mL | 0.5 µg/mL | 256 µg/mL | 0.25 µg/mL | inactive | – | – | – | – | –
3 | CO/N=C(\CN1CCN(c2c(F)cc3c(=O)c(C(=O)O)cn(C4CC4)c3c2Cl)CC1)c1nccs1 | 0.25 µg/mL | 0.25 µg/mL | 0.25 µg/mL | 0.25 µg/mL | 0.25 µg/mL | 1 µg/mL | 0.25 µg/mL | 0.25 µg/mL | 0.5 µg/mL | 0.25 µg/mL | 0.25 µg/mL | inactive | – | – | – | – | –
4 | C=CCO/N=C(\CN1CCN(c2cc3c(cc2F)c(=O)c(C(=O)O)cn3CC)CC1)c1nccs1 | 0.5 µg/mL | 0.25 µg/mL | 0.25 µg/mL | 2 µg/mL | 1 µg/mL | 0.25 µg/mL | 0.25 µg/mL | 4 µg/mL | 0.5 µg/mL | 256 µg/mL | 0.25 µg/mL | inactive | 64 | – | – | – | –
5 | C=CCO/N=C(\CN1CCN(c2c(F)cc3c(=O)c(C(=O)O)cn(C4CC4)c3c2Cl)CC1)c1nccs1 | 0.5 µg/mL | 0.25 µg/mL | 0.25 µg/mL | 0.5 µg/mL | 0.25 µg/mL | 0.25 µg/mL | 0.25 µg/mL | 0.25 µg/mL | 0.25 µg/mL | 256 µg/mL | 0.25 µg/mL | – | – | – | – | – | –
6 | CCO/N=C(\CN1CCN(c2c(F)cc3c(=O)c(C(=O)O)cn(C4CC4)c3c2Cl)CC1)c1nccs1 | 256 µg/mL | 0.25 µg/mL | 0.25 µg/mL | 0.25 µg/mL | 0.25 µg/mL | 0.25 µg/mL | 0.25 µg/mL | 0.25 µg/mL | 0.5 µg/mL | 256 µg/mL | 0.25 µg/mL | inactive | – | – | – | – | –
7 | CC(C)(C)O/N=C(\CN1CCN(c2cc3c(cc2F)c(=O)c(C(=O)O)cn3C2CC2)CC1)c1nccs1 | 1 µg/mL | 128 µg/mL | 4 µg/mL | 4 µg/mL | 2 µg/mL | 0.25 µg/mL | 4 µg/mL | 0.25 µg/mL | 1 µg/mL | 64 µg/mL | 4 µg/mL | – | – | – | – | – | –
8 | CCn1cc(C(=O)O)c(=O)c2cc(F)c(N3CCN(C/C(=N\OCC(=O)OC)c4nccs4)CC3)cc21 | 0.25 µg/mL | 32 µg/mL | 4 µg/mL | 2 µg/mL | 0.25 µg/mL | 0.25 µg/mL | 1 µg/mL | 0.25 µg/mL | 0.25 µg/mL | 256 µg/mL | 0.25 µg/mL | – | 64 | – | – | – | –
9 | CCO/N=C(\CN1CCN(c2cc3c(cc2F)c(=O)c(C(=O)O)cn3CC)CC1)c1nccs1 | 256 µg/mL | 0.25 µg/mL | 8 µg/mL | 4 µg/mL | 16 µg/mL | 0.25 µg/mL | 2 µg/mL | 8 µg/mL | 0.5 µg/mL | 256 µg/mL | 0.25 µg/mL | – | 64 | – | – | – | –
10 | C=CCO/N=C(\CN1CCN(c2cc3c(cc2F)c(=O)c(C(=O)O)cn3C2CC2)CC1)c1nccs1 | 0.5 µg/mL | 1 µg/mL | 0.25 µg/mL | 32 µg/mL | 0.25 µg/mL | 0.25 µg/mL | 0.25 µg/mL | 0.25 µg/mL | 0.25 µg/mL | 0.25 µg/mL | 0.25 µg/mL | – | – | – | – | – | –
11 | O=C(O)c1cn(C2CC2)c2cc(N3CCNCC3)c(F)cc2c1=O [CIPROFLOXACIN] | – | – | 2 µg/mL | 0.5 µg/mL | 2 µg/mL | – | – | 1 µg/mL | 2 µg/mL | 2 µg/mL | 8 µg/mL | – | – | 0.125 µg/mL | 2 µg/mL (≈ 6.04 µM) | 1 µg/mL (≈ 3.02 µM) | –
12 | CCn1cc(C(=O)O)c(=O)c2cc(F)c(N3CCNCC3)cc21 [NORFLOXACIN] | 16 µg/mL | 16 µg/mL | 4 µg/mL | 2 µg/mL | 4 µg/mL | 2 µg/mL | 2 µg/mL | 8 µg/mL | 2 µg/mL | 4 µg/mL | 16 µg/mL | – | – | – | – | – | –
13 | CCn1cc(C(=O)O)c(=O)c2cc(F)c(N3CCN(CC(=O)c4nccs4)CC3)cc21 | 64 µg/mL | 32 µg/mL | 4 µg/mL | 1 µg/mL | 2 µg/mL | 4 µg/mL | 16 µg/mL | 2 µg/mL | 2 µg/mL | 32 µg/mL | 4 µg/mL | – | 4 | – | – | – | 16
14 | CCn1cc(C(=O)O)c(=O)c2cc(F)c(N3CCN(C/C(=N\OC)c4nccs4)CC3)cc21 | 256 µg/mL | 0.25 µg/mL | 2 µg/mL | 0.25 µg/mL | 4 µg/mL | 0.25 µg/mL | 0.25 µg/mL | 8 µg/mL | 0.5 µg/mL | 256 µg/mL | 0.25 µg/mL | inactive | 64 | – | – | – | –
15 | CCn1cc(C(=O)O)c(=O)c2cc(F)c(N3CCN(C/C(=N\OCc4ccccc4)c4nccs4)CC3)cc21 | 64 µg/mL | 0.5 µg/mL | 4 µg/mL | 256 µg/mL | 0.25 µg/mL | 0.5 µg/mL | 1 µg/mL | 1 µg/mL | 0.25 µg/mL | 128 µg/mL | 0.25 µg/mL | – | 64 | – | – | – | –
16 | O=C(O)c1cn(C2CC2)c2cc(N3CCN(C/C(=N\OCc4ccccc4)c4nccs4)CC3)c(F)cc2c1=O | 256 µg/mL | 0.25 µg/mL | 0.25 µg/mL | 0.5 µg/mL | 2 µg/mL | 0.25 µg/mL | 8 µg/mL | 1 µg/mL | 1 µg/mL | 256 µg/mL | 0.25 µg/mL | – | – | – | – | – | –
17 | O=C(CN1CCN(c2cc3c(cc2F)c(=O)c(C(=O)O)cn3C2CC2)CC1)c1nccs1 | 4 µg/mL | 4 µg/mL | 1 µg/mL | 2 µg/mL | 8 µg/mL | 1 µg/mL | 2 µg/mL | 1 µg/mL | 4 µg/mL | 16 µg/mL | 16 µg/mL | – | – | – | – | – | –
18 | COC(=O)CO/N=C(\CN1CCN(c2c(F)cc3c(=O)c(C(=O)O)cn(C4CC4)c3c2Cl)CC1)c1nccs1 | 0.5 µg/mL | 4 µg/mL | 0.25 µg/mL | 0.25 µg/mL | 0.25 µg/mL | 0.25 µg/mL | 4 µg/mL | 0.25 µg/mL | 0.25 µg/mL | 256 µg/mL | 0.25 µg/mL | – | – | – | – | – | –
19 | O=C(O)c1cn(C2CC2)c2c(Cl)c(N3CCN(C/C(=N\OCc4ccccc4)c4nccs4)CC3)c(F)cc2c1=O | 0.25 µg/mL | 0.25 µg/mL | 2 µg/mL | 2 µg/mL | 0.25 µg/mL | 1 µg/mL | 0.25 µg/mL | 0.25 µg/mL | 1 µg/mL | 0.25 µg/mL | 0.25 µg/mL | – | – | – | – | – | –
20 | CCn1cc(C(=O)O)c(=O)c2cc(F)c(N3CCN(C/C(=N\OC(C)(C)C)c4nccs4)CC3)cc21 | 1 µg/mL | 1 µg/mL | 0.25 µg/mL | 16 µg/mL | 0.25 µg/mL | 2 µg/mL | 16 µg/mL | 1 µg/mL | 1 µg/mL | 1 µg/mL | 0.25 µg/mL | – | 64 | – | – | – | –
21 | CO/N=C(\CN1CCN(c2cc3c(cc2F)c(=O)c(C(=O)O)cn3C2CC2)CC1)c1nccs1 | 256 µg/mL | 0.25 µg/mL | 0.25 µg/mL | 0.25 µg/mL | 0.25 µg/mL | 0.25 µg/mL | 1 µg/mL | 2 µg/mL | 0.25 µg/mL | 256 µg/mL | 0.25 µg/mL | inactive | – | – | – | – | –
